We go through six compounds from ChEMBL document CHEMBL1144747, “(Phenylpiperazinyl-butyl)oxindoles as selective 5-HT7 receptor antagonists” (J Med Chem, 2008).

Data set [1] concerns Rattus norvegicus. In words: Anxiolytic activity in ip dosed Wistar rat assessed as number of punished licks for 5 mins by conflict drinking test. The data set is classed as functional. As to conditions: read-out: MED. An outline of the steps:
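Modified Vogel test in male Wistar rats, 160–180 g, water-deprived 48 h and fasted 24 h. Dosed ip 30 min before test. After a 30 s free-drinking period, 600 µA, 0.6 s shocks came through the spout every 20 licks over 5 min. Punished licks counted; minimal effective dose reported.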

Data set [2] has as its target T1, 5-hydroxytryptamine receptor 1A (Rattus norvegicus) (UniProt P19327).
T1 sequence (whole entry): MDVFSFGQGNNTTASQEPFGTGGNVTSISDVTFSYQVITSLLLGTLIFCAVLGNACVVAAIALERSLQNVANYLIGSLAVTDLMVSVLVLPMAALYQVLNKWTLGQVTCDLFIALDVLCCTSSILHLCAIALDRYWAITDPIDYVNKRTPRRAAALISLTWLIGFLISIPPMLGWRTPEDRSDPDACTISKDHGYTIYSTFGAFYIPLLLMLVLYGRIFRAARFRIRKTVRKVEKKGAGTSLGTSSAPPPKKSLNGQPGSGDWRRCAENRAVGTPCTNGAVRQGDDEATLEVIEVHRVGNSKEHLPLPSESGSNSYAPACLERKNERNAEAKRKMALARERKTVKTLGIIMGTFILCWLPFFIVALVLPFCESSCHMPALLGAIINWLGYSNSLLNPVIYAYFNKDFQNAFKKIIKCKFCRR
Put plainly: Displacement of [3H]8-OH-DPAT from 5HT1A receptor in rat frontal cortex membrane at 0.1 uM. The data set is classed as cell membranes. An outline of the steps:
(§1)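 Rat tissue homogenized in 50 mM Tris-HCl pH 7.7, washed by repeated 40000g spins with a 10 min 37 °C incubation. Buffer: Tris-HCl, 6.66 mM CaCl2, 16.66 µM pargyline, 0.166% ascorbate. Labelled with 1.5 nM [3H]8-OH-DPAT, 45 min at 25 °C; nonspecific with 10 µM 5-HT. GF/B filtration, then scintillation counting; percent inhibition.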
On the technique in general: Displacement assays read how much labelled ligand stays bound in the presence of the test substance.

The target in data set [3] is T2, 5-hydroxytryptamine receptor 7 (Homo sapiens, UniProt P34969). In words: Antagonist activity at human 5HT7A receptor expressed in CHO cells assessed as inhibition of […]-induced cAMP elevation at 10 nM administered before […] challenge. The data set is classed as functional, cell-based. Details: scale not given: the % may be the effect or the level left. Summed up:
(§2)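 CHO cells stably expressing human 5-HT7A, cultured in F12:DMEM with 5% FCS, seeded 24 h ahead. Compounds from 1 mM DMSO stock (final DMSO 0.1%) preincubated 10 min, then 20 min with 10 nM 5-CT at 37 °C. Cells lysed, cAMP by EIA, normalized to BCA protein. The 5-CT-induced level is taken as 100%; six independent experiments.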

Data set [4] addresses T2, 5-hydroxytryptamine receptor 7. Put plainly: Displacement of [3H]LSD from human recombinant 5HT7 receptor expressed in CHO cells. The data set is classed as cell-based. As to conditions: read-out: Ki. Summed up:
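Cloned human 5-HT7 receptor from CHO cells, labelled with [3H]LSD; nonspecific binding with 25 µM clozapine. Stopped by filtration on PEI-soaked GF/C filters, then scintillation counting. Ki from two displacement curves of nine concentrations each, run in triplicate.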

The next data set relates to Mus musculus. Put plainly: Anxiolytic activity in ip dosed NMRI mouse assessed as behavioral activity for 5 mins by light dark assay. The data set is classed as functional. Conditions: read-out: MED. An outline of the steps:
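Male NMRI mice, 25–33 g, kept in a dark room and dosed ip 30 min before test, then placed in the centre of the lit area. Over 5 min, time in each area, transitions, and horizontal and vertical activity were recorded. Minimal effective dose by one-way ANOVA with Duncan's test.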

The target in data set [5] is T1, 5-hydroxytryptamine receptor 1A (Rattus norvegicus). Put plainly: Displacement of [3H]8-OH-DPAT from 5HT1A receptor in rat frontal cortex membrane at 10 nM. The data set is classed as cell membranes. An outline of the steps:
as §1

The target of data set [6] is T2, 5-hydroxytryptamine receptor 7. Put plainly: Antagonist activity at human 5HT7A receptor expressed in CHO cells assessed as inhibition of […]-induced cAMP elevation at 1 uM. Further details: scale not given: the % may be the effect or the level left. In kind it is functional, cell-based. Summed up:
as §2

The species entered for data set [7] is Rattus norvegicus. Put plainly: Metabolic stability in rat. In kind it is ADME, organism-based. Conditions: in vitro.

The structures appear in SMILES notation.

T2 sequence (P34969 whole entry): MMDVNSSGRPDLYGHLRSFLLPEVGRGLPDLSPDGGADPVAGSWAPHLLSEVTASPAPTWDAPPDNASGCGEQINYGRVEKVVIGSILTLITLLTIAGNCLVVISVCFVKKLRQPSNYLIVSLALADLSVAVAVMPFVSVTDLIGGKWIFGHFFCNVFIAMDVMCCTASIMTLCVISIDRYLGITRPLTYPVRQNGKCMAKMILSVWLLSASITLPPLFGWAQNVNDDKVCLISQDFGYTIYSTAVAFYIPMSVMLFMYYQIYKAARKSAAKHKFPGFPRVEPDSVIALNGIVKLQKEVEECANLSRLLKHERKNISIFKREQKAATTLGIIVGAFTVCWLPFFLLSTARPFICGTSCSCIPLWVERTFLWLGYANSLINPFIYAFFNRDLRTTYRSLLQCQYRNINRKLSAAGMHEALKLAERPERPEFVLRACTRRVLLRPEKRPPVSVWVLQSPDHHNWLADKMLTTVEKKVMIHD

For the compound `O=C1Nc2ccccc2C1CCCCN1CCN(c2cccc(Cl)c2)CC1` (configuration not stated), the values for the minimal effective dose in the data set with Rattus norvegicus [1] and in the data set on Mus musculus were less than 5 mg/kg and greater than 10 mg/kg, respectively. In addition, the Activity in data set [2] was 40%; in data set [3], 80%; in data set [5] it was 9%; in data set [6], greater than 95%. For the same compound, in data set [4], the Ki came to 490 pM.

In the data set listed under Rattus norvegicus [7], `CCC1(CCCCN2CCN(c3ccc(Cl)cc3)CC2)C(=O)Nc2c(Cl)cc(Cl)cc21` (configuration not stated) yielded a Stability of 76%. Moreover, the values for the minimal effective dose in the data set on Rattus norvegicus [1] and with Mus musculus were less than 5 mg/kg and less than 1 mg/kg, respectively. This compound yielded an Activity in data set [2] of 5%. Further, the Ki in data set [4] is 10100 pM.

With `CCC1(CCCCCN2CCN(c3cccc(Cl)c3)CC2)C(=O)Nc2ccccc21` (configuration not stated), the minimal effective dose in the data set on Rattus norvegicus [1] and in the data set with Mus musculus was greater than 10 mg/kg throughout. In addition, the Activity was 43% in data set [2], 20% in data set [3], 12% in data set [5] and greater than 95% in data set [6]. Also, the Ki in data set [4] was 1450 pM.

`CCC1(CCCCN2CCN(c3cccc(Cl)c3)CC2)C(=O)Nc2ccccc21` (configuration not stated) gave a Stability in the data set listed under Rattus norvegicus [7] of 4%. Also, the values for the minimal effective dose with Rattus norvegicus [1] and in the data set on Mus musculus were greater than 20 mg/kg and greater than 10 mg/kg, respectively. Moreover, the Activity in data set [2] is 42%; in data set [3], 40%; in data set [5], 11%; in data set [6], greater than 95%. Moreover, the Ki in data set [4] was 410 pM.

In the data set listed under Rattus norvegicus [7], `O=C1Nc2ccc(F)cc2C1CCCCN1CCN(c2ccc(F)cc2)CC1` (configuration not stated) came in with a Stability of 40%. Further, the minimal effective dose with Rattus norvegicus [1] was greater than 10 mg/kg. This compound also had an Activity in data set [2] of 6%. The Ki in data set [4] turned out to be 3400 pM.

In the data set filed under Rattus norvegicus [7], `CCC1(CCCCN2CCN(c3ccc(Cl)cc3)CC2)C(=O)Nc2ccccc21` (configuration not stated) gave a Stability of 9%. Also, the minimal effective dose was 10 mg/kg in the data set with Rattus norvegicus [1] and greater than 10 mg/kg in the data set with Mus musculus. Also, the results for the Activity in data set [2] and in data set [5] were 11% and 2%, respectively. In addition, in data set [4], the Ki stood at 380 pM.

In general, Ki refers to the dissociation constant of the complex between target and ligand, obtained from inhibition or displacement.
